Consider 1 compound from ChEMBL document CHEMBL3588826, “Chimeric derivatives of functionalized amino acids and α-aminoamides: compounds with anticonvulsant activity in seizure models and inhibitory actions on central, peripheral, and cardiac isoforms of voltage-gated sodium channels” (Bioorg Med Chem, 2015).

The source made the active and inactive calls. The calls are words filed in the database; no cut-off is given here.

The subject of data set [1] is Rattus norvegicus. The data set can be described thus: Toxicity in po dosed Sprague-Dawley rat assessed as adverse effects administered via gavage. The data set is classed as organism-based. As to conditions: in vivo. The procedure, abridged: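 Non-GLP 7-day repeated-dose study in female Sprague-Dawley rats, given by oral gavage at 20, 60 and 180 mg/kg/day. Endpoints: weight bearing, gait coordination, respiratory rate, relative organ weights, clinical chemistry and gross pathology, giving a NOAEL. The ratio divides the NOAEL by the oral MES ED50.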

Data set [2] in a line: Half life in Sprague-Dawley rat at 20 mg/kg, po. The data set is classed as ADME, organism-based. The conditions noted are these: in vivo. The procedure, abridged: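 Pharmacokinetics in Sprague-Dawley rats given a single iv dose of 5 mg/kg or an oral dose of 20 mg/kg.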
In data set [3] the test system is Rattus norvegicus. The data set can be described thus: Toxicity in po dosed Sprague-Dawley rat assessed as coordination in gait administered via gavage. The data set is classed as organism-based. As to conditions: in vivo. The procedure, abridged:
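Non-GLP 7-day repeated-dose study in female Sprague-Dawley rats given oral gavage at 20, 60 and 180 mg/kg/day. Endpoints were weight bearing, gait coordination, respiratory rate, relative organ weights, clinical chemistry and gross pathology, with NOAEL determined.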

Data set [4] addresses Sodium channel protein type 1 subunit alpha (Homo sapiens) (UniProt P35498). The data set can be described thus: Frequency-dependent inhibition of human Nav1.1 expressed in HEK293 cells assessed as current amplitude at 10 uM by whole cell patch-clamp electrophysiology. The data set is classed as cell-based. In short, it runs like this:
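Stable HEK293 lines expressing hNav1.1, rNav1.3, hNav1.7 or hNav1.5 were recorded by whole-cell voltage clamp at room temperature, with 10 μM compound versus 0.1% DMSO. A 30-pulse train was applied, and the read-out was the fraction of current remaining at the last pulse normalized to the first. Nav1.5 used hyperpolarized protocols.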

Data set [5] concerns the target Sodium channel protein type 3 subunit alpha (Rattus norvegicus) (UniProt P08104). The data set can be described thus: Inhibition of rat Nav1.3 expressed in HEK293 cells assessed as transition of channels to slow-inactivated state at 10 uM measured at -50 mV by whole cell patch-clamp electrophysiology. The data set is classed as cell-based. In short, it runs like this: (§1)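 HEK293 cells stably expressing hNav1.1, rNav1.3, hNav1.7 or hNav1.5 were grown in DMEM with 10% FBS. Recordings were whole-cell voltage clamp at room temperature, with 10 μM compound versus 0.1% DMSO. Slow inactivation at −50 mV was calculated as 1 minus normalized peak INa. Nav1.5 used hyperpolarized protocols. Data are from 5–6 cells.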

In data set [6] the test system is Mus musculus. The data set can be described thus: Anticonvulsant activity in ip dosed corneal kindled seizure mouse model measured after 0.25 hrs. The data set is classed as functional.
Data set [7] addresses Cytochrome P450 3A5 (Homo sapiens, UniProt P20815). The data set can be described thus: Inhibition of human CYP3A5 at 10 uM. The data set is classed as ADME. The procedure, abridged:
(§2)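 Test compound at 10 μM against a human CYP450 panel (CYP1A2, 2B6, 2C8, 2C9, 2C19, 2D6, 3A4/5). Direct inhibition was measured, and time-dependent inhibition was measured after a 30-min preincubation.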

In data set [8] the target is Cytochrome P450 2C19 (Homo sapiens, UniProt P33261). The data set can be described thus: Inhibition of human CYP2C19 at 10 uM. The data set is classed as ADME. In short, it runs like this: as §2
Sequence of Cytochrome P450 2C19 (P33261 whole entry): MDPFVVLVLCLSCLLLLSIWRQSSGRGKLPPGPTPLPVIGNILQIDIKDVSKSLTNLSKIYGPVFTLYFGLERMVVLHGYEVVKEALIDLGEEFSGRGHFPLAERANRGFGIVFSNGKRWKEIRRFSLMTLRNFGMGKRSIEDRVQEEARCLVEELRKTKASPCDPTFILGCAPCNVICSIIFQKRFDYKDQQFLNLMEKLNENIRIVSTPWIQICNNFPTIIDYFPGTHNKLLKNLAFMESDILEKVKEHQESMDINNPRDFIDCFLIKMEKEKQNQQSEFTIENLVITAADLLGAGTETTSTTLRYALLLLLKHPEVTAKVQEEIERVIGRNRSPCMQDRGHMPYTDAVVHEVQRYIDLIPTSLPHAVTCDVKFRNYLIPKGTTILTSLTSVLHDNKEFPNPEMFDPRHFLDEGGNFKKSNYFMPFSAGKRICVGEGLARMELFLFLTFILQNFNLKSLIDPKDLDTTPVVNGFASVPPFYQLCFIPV
The nature of data set [9]: Neurotoxicity in ip dosed albino Carworth Farms No. 1 mouse measured at 0.25 hrs by rotarod test. The data set is classed as toxicity, organism-based. The conditions noted are these: in vivo.
Data set [10] can be described thus: Protective index, ratio of TD50 for behavioural toxicity in po dosed albino Sprague-Dawley rat to ED50 for anticonvulsant activity in po dosed MES albino Sprague-Dawley rat model. As to conditions: in vivo, read-out: Ratio TD50/ED50. The data set is classed as organism-based. The procedure, abridged: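 Male albino Sprague-Dawley rats were dosed ip or orally. Protective index = TD50/ED50, the ED50 taken from maximal electroshock by the same route.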

Data set [11] addresses T1, Cytochrome P450 2B6 (Homo sapiens, UniProt P20813).
T1 sequence (P20813 whole entry): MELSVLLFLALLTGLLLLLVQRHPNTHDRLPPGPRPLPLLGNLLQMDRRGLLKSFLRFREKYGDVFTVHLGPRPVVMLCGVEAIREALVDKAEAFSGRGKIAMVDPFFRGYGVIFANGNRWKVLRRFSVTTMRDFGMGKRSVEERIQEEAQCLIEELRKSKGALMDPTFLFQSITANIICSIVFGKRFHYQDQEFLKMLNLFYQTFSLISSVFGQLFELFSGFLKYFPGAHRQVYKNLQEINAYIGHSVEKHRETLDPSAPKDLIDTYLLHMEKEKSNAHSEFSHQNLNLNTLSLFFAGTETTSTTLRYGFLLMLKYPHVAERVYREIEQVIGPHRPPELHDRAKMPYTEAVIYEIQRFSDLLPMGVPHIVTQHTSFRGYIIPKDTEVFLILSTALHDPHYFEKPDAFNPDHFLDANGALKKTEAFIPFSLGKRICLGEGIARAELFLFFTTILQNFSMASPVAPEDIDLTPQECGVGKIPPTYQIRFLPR
The data set can be described thus: Inhibition of human CYP2B6 at 10 uM. The data set is classed as ADME. In short, it runs like this:
as §2

Data set [12] deals with Rattus norvegicus. The data set can be described thus: Toxicity in po dosed Sprague-Dawley rat assessed as increase in liver weight administered via gavage. The data set is classed as organism-based. The conditions noted are these: in vivo. The procedure, abridged:
(§3)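 Non-GLP repeated-dose study: female Sprague-Dawley rats given compound by oral gavage once daily for 7 days at 20, 60 and 180 mg/kg/day. Endpoints included weight bearing, gait coordination, respiratory rate, relative organ weights (liver, spleen, thymus), clinical chemistry and gross pathology; NOAEL derived.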

Data set [13] is described as follows: Protective index, ratio of TD50 for behavioural toxicity in ip dosed albino Sprague-Dawley rat to ED50 for anticonvulsant activity in ip dosed MES albino Sprague-Dawley rat model. As to conditions: in vivo, read-out: Ratio TD50/ED50. The data set is classed as organism-based. In short, it runs like this:
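Male albino Sprague-Dawley rats were dosed ip or orally. […] Protective index = TD50/ED50, the ED50 taken from maximal electroshock by the same route.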

The test system of data set [14] is Rattus norvegicus. The data set can be described thus: Toxicity in po dosed Sprague-Dawley rat assessed as gross pathological changes administered via gavage. As to conditions: in vivo. The data set is classed as organism-based. In short, it runs like this: as §3
Data set [15] deals with Sodium channel protein type 1 subunit alpha (Homo sapiens) (UniProt P35498). The data set can be described thus: Inhibition of human Nav1.1 expressed in HEK293 cells assessed as half-maximal voltage for steady state activation at 10 uM by whole cell patch-clamp electrophysiology (reference value: -24.69 +/-1.52 mV). The data set is classed as cell-based.
In data set [16] the target is Sodium channel protein type 5 subunit alpha (Homo sapiens, UniProt Q14524). The data set can be described thus: Inhibition of human Nav1.5 expressed in HEK293 cells assessed as transition of channels to slow-inactivated state at 10 uM measured at -50 mV by whole cell patch-clamp electrophysiology. The data set is classed as cell-based. The conditions noted are these: hek293, 10 µM. In short, it runs like this:
as §1

The target of data set [17] is T2, CYP2C8 (Homo sapiens, UniProt P10632).
T2 sequence (P10632 whole entry): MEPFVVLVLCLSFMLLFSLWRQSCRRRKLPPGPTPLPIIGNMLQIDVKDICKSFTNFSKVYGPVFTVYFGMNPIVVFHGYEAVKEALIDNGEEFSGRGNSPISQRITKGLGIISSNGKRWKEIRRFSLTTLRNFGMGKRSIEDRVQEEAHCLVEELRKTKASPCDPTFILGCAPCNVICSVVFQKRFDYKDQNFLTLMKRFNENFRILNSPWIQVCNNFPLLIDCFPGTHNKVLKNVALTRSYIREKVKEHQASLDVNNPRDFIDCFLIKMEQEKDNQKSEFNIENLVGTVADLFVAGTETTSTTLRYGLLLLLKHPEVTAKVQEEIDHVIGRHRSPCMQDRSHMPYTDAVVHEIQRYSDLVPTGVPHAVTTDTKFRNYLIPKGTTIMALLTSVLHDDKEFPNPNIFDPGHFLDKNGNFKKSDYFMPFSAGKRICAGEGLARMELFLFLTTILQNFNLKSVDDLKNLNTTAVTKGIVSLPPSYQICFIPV
The data set can be described thus: Time-dependent inhibition of human CYP2C8 measured after 30 mins preincubation period. The data set is classed as ADME. The procedure, abridged:
as §2

Sequence of Sodium channel protein type 5 subunit alpha (Q14524 whole entry): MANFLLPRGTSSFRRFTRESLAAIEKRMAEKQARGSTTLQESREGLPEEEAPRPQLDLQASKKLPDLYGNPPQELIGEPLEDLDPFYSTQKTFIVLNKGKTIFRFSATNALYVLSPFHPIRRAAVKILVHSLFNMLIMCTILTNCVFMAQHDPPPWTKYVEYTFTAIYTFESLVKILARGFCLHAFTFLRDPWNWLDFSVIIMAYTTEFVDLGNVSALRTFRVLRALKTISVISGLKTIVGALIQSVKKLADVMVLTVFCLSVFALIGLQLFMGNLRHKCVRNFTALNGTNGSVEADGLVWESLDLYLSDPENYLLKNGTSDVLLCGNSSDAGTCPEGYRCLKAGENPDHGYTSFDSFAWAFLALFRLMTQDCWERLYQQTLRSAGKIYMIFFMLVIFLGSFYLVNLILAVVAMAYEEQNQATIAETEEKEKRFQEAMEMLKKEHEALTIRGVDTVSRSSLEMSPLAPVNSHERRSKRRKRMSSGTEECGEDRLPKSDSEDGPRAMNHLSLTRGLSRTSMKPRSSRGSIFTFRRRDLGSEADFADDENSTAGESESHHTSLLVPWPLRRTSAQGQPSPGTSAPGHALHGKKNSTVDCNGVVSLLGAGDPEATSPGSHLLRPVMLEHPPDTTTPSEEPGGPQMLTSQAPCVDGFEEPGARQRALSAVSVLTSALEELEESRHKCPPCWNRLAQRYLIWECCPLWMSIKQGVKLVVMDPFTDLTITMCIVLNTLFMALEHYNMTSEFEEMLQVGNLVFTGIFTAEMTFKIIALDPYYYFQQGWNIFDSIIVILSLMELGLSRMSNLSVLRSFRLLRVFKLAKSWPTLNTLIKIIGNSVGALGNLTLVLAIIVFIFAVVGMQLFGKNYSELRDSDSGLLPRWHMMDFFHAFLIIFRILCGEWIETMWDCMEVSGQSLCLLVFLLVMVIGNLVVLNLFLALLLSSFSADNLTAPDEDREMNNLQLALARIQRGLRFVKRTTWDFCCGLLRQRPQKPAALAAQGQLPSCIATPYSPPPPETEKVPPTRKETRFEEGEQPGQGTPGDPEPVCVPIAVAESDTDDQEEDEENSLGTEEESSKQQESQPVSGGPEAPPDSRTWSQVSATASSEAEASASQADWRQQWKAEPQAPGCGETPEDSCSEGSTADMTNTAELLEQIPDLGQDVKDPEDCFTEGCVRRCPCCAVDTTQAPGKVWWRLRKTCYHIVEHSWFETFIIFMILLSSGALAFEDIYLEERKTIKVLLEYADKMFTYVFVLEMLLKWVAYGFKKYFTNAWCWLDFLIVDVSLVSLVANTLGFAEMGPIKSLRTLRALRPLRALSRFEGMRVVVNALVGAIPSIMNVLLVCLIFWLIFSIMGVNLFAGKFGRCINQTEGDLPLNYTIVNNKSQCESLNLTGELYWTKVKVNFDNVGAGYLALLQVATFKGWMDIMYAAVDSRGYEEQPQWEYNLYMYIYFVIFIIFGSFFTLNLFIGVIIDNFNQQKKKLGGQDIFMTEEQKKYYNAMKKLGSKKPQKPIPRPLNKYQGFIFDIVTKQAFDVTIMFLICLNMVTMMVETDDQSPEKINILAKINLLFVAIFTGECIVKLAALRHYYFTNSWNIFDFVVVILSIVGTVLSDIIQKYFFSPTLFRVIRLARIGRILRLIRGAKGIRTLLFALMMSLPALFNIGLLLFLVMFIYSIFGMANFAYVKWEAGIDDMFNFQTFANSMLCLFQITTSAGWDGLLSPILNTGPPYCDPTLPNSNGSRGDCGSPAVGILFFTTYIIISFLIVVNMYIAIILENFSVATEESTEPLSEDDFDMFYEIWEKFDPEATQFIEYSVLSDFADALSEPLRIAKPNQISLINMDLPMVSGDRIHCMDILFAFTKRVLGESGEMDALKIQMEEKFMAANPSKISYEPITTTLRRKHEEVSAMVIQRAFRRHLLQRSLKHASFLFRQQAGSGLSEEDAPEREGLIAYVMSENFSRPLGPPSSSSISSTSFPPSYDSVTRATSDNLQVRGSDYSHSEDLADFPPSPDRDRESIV
Sequence of Cytochrome P450 3A5 (P20815 whole entry): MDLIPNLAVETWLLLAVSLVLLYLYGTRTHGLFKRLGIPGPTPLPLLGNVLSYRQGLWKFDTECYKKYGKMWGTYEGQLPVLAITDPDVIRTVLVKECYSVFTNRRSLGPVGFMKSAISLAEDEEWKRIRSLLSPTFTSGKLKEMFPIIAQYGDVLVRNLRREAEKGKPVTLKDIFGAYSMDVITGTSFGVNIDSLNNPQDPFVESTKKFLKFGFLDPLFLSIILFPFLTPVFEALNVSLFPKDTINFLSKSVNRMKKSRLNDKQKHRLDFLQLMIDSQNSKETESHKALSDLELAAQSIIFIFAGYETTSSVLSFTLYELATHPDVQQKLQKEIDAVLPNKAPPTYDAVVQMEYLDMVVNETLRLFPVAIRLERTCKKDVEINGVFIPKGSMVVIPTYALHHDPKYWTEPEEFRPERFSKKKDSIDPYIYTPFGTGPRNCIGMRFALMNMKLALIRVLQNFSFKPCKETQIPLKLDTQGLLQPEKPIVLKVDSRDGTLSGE
Sequence of Sodium channel protein type 3 subunit alpha (Rattus norvegicus) (P08104 whole entry): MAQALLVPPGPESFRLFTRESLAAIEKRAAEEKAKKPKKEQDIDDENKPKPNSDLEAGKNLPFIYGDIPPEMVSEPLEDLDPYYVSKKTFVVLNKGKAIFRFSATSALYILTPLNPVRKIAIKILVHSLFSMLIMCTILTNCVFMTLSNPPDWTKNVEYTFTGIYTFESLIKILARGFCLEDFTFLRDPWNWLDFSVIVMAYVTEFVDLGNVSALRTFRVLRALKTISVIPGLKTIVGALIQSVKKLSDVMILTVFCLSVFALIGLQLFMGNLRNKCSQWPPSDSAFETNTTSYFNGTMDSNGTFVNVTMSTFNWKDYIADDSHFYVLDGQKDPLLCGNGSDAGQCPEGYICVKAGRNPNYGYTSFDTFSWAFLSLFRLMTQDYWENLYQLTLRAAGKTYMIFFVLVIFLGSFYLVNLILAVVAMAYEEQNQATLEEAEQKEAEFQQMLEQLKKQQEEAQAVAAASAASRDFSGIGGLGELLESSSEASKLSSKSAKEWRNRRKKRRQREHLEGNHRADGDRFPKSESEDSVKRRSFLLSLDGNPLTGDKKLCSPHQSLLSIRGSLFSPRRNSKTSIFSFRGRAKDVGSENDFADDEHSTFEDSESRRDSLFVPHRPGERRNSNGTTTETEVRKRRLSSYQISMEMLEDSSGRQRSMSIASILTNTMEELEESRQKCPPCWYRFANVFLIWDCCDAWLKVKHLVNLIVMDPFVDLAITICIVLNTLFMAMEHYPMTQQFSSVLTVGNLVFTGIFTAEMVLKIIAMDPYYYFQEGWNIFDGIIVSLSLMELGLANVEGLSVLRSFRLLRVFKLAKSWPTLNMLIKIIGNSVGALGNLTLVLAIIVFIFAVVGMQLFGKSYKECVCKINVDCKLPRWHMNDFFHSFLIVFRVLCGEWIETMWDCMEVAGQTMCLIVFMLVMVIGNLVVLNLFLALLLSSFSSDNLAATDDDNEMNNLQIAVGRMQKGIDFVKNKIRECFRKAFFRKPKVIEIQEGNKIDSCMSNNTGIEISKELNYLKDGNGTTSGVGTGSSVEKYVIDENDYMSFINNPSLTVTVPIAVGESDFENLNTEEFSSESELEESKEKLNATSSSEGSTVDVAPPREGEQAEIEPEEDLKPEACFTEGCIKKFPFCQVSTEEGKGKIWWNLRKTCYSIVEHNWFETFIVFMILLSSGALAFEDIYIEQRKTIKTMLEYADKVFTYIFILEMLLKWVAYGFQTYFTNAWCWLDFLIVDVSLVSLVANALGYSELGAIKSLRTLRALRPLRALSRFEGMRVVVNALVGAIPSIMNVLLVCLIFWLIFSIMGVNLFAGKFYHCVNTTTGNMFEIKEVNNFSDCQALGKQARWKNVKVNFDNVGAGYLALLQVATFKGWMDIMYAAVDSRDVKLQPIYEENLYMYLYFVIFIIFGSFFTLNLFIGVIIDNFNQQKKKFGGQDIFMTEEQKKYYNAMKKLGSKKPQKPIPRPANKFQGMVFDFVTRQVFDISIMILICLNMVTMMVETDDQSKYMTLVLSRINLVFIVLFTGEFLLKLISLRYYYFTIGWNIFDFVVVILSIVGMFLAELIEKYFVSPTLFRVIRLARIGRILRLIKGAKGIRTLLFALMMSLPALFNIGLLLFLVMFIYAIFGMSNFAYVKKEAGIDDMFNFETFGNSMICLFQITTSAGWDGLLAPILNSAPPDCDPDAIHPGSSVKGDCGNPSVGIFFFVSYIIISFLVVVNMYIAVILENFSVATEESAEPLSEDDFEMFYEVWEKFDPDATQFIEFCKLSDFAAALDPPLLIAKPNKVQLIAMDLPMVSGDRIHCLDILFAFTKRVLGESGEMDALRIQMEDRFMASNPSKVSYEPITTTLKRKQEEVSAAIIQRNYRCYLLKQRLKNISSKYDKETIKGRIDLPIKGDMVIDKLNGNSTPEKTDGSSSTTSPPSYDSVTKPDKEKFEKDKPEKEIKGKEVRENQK

As for `COC[C@@H](NC(C)=O)C(=O)NCc1ccc(Oc2cccc(OC(F)(F)F)c2)cc1`, the no-observed-adverse-effect level (NOAEL) in [1] is on record as 60 mg/kg/day. In addition, in data set [2], the half-life was 4.63 h. Moreover, the Activity entry in data set [3], in data set [12] and in data set [14] was “Toxic” each time. Also, in data set [4], the inhibition entry is “inactive”. In data set [5], the inhibition result is “Active”. For the same compound, the median effective dose (ED50) in [6] amounted to 41 mg/kg. The “inhibition (INH)” value in data set [7] is “Not Active”; in data set [8] it was “Not Active”; in data set [11] it was “Not Active”; in data set [16], “Active”. The TD50 at 0.25 h in data set [9] came out at 40 mg/kg. In addition, the selectivity ratio in [10] came out at 29; in data set [13], 9.5. Moreover, in [15], the V1/2 is -24.4 mV. Further, in data set [17], the inhibition at 0.5 h is 16%.
